How the values were obtained:
[1] = biological target: Coagulation factor X (Homo sapiens, UniProt P00742); assay: Inhibition of human factor 10a
[2] = system: Plasma; assay: Anticoagulant potency in mouse plasma assessed as concentration required to double the time to clot formation by PT assay; assay type: functional
[3] = biological target: CYP3A4 (Homo sapiens, UniProt P08684); assay: Inhibition of CYP3A4 expressed in human B-lymphoblastoid cells at 10 uM; assay type: ADME, cell-based
Outline: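 Recombinant CYP3A4 (10 nM, from CYP3A4-expressing human B-lymphoblastoid cells) incubated with 100 µM testosterone and 10 µM test compound for 30 min at 37 °C; 6β-hydroxytestosterone formation quantified by HPLC-UV.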

[4] = system: Plasma; assay: Anticoagulant potency in human plasma assessed as concentration required to double the time to clot formation by PT assay; assay type: functional
Outline: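 Human normal plasma mixed with compound dilutions in DMSO (1.5 µL into 48.5 µL), preincubated 4 min at 37 °C, clotting started with thromboplastin and timed on an automatic coagulometer. Prolongation relative to DMSO; concentration doubling clotting time derived by least-squares regression; mean of duplicates.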

[5] = Basicity, pKa by titration method; assay type: physicochemical
[6] = system: Plasma; assay: Anticoagulant activity in mouse plasma assessed as ratio of prothrombin time in drug to untreated control at 30 mg/kg, po; assay type: functional
Outline: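 Male ICR mice (30-35 g), fasted >12 h, dosed orally at 30 mg/kg as suspension in 0.5% methylcellulose; vehicle controls. Citrated aortic blood drawn 1 h post-dose under pentobarbital anaesthesia, spun 1000g 10 min to platelet-poor plasma. PT on 50 µL plasma preincubated 4 min at 37 °C, started with thromboplastin; clotting time expressed relative to control group (n = 3).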

[7] = physchem; conditions: buffer, pH 7.4

Sequence of CYP3A4 (P08684 whole entry): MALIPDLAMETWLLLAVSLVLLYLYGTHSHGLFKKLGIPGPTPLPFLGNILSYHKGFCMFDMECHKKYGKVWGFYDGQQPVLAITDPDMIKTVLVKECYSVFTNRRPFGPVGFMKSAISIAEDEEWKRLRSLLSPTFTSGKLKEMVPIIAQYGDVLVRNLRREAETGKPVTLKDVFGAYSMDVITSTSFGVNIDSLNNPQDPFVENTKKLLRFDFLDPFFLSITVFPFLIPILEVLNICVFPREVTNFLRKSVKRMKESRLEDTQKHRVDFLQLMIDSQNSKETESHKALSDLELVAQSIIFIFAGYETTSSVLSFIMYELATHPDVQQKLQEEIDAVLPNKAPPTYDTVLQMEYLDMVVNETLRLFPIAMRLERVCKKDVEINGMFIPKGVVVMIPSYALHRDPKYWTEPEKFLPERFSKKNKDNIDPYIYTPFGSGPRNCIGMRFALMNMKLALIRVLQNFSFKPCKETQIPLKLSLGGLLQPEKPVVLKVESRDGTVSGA
Sequence of Coagulation factor X (P00742 41-179 limits assumed): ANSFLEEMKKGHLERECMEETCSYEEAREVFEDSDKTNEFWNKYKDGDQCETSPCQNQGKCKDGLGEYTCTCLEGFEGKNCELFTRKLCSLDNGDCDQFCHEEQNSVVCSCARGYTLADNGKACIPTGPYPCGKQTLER
Sequence of Coagulation factor X (P00742 235-488 limits assumed): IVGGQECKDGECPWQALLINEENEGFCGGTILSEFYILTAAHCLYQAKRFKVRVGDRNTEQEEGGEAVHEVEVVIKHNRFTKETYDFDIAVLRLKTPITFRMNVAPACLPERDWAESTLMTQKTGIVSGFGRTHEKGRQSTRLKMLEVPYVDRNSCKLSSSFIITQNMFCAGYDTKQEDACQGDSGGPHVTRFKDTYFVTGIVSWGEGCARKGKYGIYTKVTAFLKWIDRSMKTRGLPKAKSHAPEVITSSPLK

Q: Which IC50 [1] does the source give for `Cc1nccn1CCC1CCN(C(=O)CCS(=O)(=O)c2ccc3cc(Cl)ccc3c2)CC1` here?
A: 37 nM

Q: And the Activity [2]?
A: 1.7 µM

Q: What about the inhibition at 10 µM [3] of the same molecule?
A: 38%

Q: And the Activity [4]?
A: 0.91 µM

Q: What about the pKa [5] of the same molecule?
A: 7.9

Q: And the Ratio [6]?
A: 1.1

Q: What about the logD [7] of the same molecule?
A: 2.2

Q: What does the source list for `Cc1nccn1CCN1CCN(C(=O)CCS(=O)(=O)c2ccc3cc(Cl)ccc3c2)CC1`?
A: IC50 [1]: 54 nM; Activity [2]: 2.1 µM; inhibition at 10 µM [3]: 53%; Activity [4]: 0.99 µM; Ratio [6]: 1.1

Q: What does the source list for `Cc1nccn1CCCC1CCN(C(=O)CCS(=O)(=O)c2ccc3cc(Cl)ccc3c2)CC1`?
A: IC50 [1]: 460 nM; Activity [4]: >10 µM

Q: Which results are given for `Cc1ncc2n1C(=O)N(N1CCN(C(=O)CCS(=O)(=O)c3ccc4cc(Cl)ccc4c3)CC1)C2`?
A: IC50 [1]: 6.9 nM; Activity [2]: 0.9 µM; inhibition at 10 µM [3]: 38%; Activity [4]: 0.61 µM; pKa [5]: 5; Ratio [6]: 2.8; logD [7]: 2.1

Q: Which results are given for `O=C(CCS(=O)(=O)c1ccc2cc(Cl)ccc2c1)N1CCC(c2cnc[nH]2)CC1`?
A: IC50 [1]: 170 nM; Activity [4]: 3 µM; pKa [5]: 6.9; logD [7]: 2

Q: With `Cn1cncc1C1CCN(C(=O)CCS(=O)(=O)c2ccc3cc(Cl)ccc3c2)CC1` as the molecule, how does the IC50 [1] read?
A: 56 nM

Q: And the Activity [2]?
A: 2.7 µM

Q: And the inhibition at 10 µM [3]?
A: 82%

Q: What about the Activity [4] of the same molecule?
A: 0.49 µM

Q: And the pKa [5]?
A: 7.2

Q: And the Ratio [6]?
A: 1.2

Q: What about the logD [7] of the same molecule?
A: 2

Q: For `O=C(CCS(=O)(=O)c1ccc2cc(Cl)ccc2c1)N1CCC(n2ccnc2)CC1`, which IC50 [1] is on record?
A: 1400 nM

Q: What about the Activity [4] of the same molecule?
A: 7 µM

Q: For `O=C(CCS(=O)(=O)c1ccc2cc(Cl)ccc2c1)N1CCN(c2cccc3nc(CO)cn23)CC1`, which IC50 [1] is on record?
A: 9.7 nM

Q: For `Cc1ncc(C2CCN(C(=O)CCS(=O)(=O)c3ccc4cc(Cl)ccc4c3)CC2)[nH]1`, which IC50 [1] is on record?
A: 120 nM

Q: And the Activity [4]?
A: 2.5 µM

Q: And the pKa [5]?
A: 7.9

Q: And the logD [7]?
A: 2

Q: With `Cc1nccn1C1CCN(C(=O)CCS(=O)(=O)c2ccc3cc(Cl)ccc3c2)CC1` as the molecule, how does the IC50 [1] read?
A: 170 nM

Q: What about the Activity [2] of the same molecule?
A: 3.3 µM

Q: What about the inhibition at 10 µM [3] of the same molecule?
A: 34%

Q: What about the Activity [4] of the same molecule?
A: 0.99 µM

Q: What about the Ratio [6] of the same molecule?
A: 1.1

Q: Which IC50 [1] does the source give for `O=C(CCS(=O)(=O)c1ccc2cc(Cl)ccc2c1)N1CCC(c2cnc3n2CCCC3)CC1` here?
A: 23 nM

Q: What about the Activity [2] of the same molecule?
A: 3 µM

Q: What about the inhibition at 10 µM [3] of the same molecule?
A: 42%

Q: And the Activity [4]?
A: 0.48 µM

Q: And the pKa [5]?
A: 8.2

Q: And the Ratio [6]?
A: 1.1

Q: And the logD [7]?
A: 2.2
